Active and inactive are the calls of the source. The rule behind the calls is not given here.
Columns and labels:
[1] = biological target: T1, Adrenergic receptor alpha-1 (Rattus norvegicus, UniProt P15823+P23944+P43140); assay: Displacement of [3H]prazosin from alpha1 adrenergic receptor in rat brain; type: tissue-based
T1 sequence (P15823 whole entry): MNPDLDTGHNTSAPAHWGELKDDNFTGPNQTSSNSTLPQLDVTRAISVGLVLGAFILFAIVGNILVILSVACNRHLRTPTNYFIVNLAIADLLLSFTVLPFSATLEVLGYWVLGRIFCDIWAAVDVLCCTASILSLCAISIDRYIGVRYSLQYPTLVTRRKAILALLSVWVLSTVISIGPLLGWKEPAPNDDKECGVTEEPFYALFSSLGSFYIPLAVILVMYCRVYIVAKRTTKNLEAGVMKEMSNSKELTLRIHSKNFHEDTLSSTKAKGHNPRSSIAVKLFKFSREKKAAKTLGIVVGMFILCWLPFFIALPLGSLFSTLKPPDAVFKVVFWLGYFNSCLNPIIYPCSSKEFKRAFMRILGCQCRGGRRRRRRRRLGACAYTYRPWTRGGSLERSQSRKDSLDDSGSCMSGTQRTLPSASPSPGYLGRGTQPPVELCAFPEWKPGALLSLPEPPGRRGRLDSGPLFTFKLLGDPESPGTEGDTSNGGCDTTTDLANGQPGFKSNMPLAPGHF
T1 sequence (P23944 whole entry): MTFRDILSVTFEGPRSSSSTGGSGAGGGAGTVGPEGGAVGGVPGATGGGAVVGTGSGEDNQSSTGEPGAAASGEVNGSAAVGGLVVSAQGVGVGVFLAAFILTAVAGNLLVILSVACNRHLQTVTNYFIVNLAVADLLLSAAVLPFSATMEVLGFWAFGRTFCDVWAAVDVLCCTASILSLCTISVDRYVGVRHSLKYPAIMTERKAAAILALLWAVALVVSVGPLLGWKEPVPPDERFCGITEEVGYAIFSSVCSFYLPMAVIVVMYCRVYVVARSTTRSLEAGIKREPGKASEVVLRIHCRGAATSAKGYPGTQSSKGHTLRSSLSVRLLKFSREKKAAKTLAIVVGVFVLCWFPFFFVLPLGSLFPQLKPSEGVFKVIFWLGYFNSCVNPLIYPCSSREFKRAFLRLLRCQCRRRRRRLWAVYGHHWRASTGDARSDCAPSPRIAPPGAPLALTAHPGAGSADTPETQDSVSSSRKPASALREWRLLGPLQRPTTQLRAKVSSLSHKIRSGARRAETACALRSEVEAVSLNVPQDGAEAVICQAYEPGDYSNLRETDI
T1 sequence (P43140 whole entry): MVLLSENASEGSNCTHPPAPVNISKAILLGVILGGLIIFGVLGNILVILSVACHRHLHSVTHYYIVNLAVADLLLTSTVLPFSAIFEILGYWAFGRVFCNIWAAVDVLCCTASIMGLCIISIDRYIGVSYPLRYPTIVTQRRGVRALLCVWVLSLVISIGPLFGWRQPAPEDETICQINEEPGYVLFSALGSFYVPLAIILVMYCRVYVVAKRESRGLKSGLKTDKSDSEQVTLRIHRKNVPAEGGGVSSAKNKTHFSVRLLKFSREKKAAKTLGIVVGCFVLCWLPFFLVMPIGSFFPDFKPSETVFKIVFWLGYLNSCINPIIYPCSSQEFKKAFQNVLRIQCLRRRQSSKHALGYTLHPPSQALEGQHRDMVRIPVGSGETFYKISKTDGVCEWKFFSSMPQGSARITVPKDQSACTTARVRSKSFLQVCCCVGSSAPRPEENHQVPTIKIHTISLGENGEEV
Procedure, shortened: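 Rat brain membranes; displacement of [3H]-prazosin at 4–6 concentrations, each point in duplicate. IC50 from displacement curves fitted by nonlinear least-squares regression.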

[2] = biological target: Glutamate NMDA receptor; Grin1/Grin2b (Rattus norvegicus, UniProt P35439+Q00960); assay: Inhibition of rat recombinant NR1/NR2B receptor expressed in Xenopus oocytes assessed as inhibition of glutamate and glycine-induced evoked current by two electrode voltage clamp method; type: cell-based, Oocyte
[3] = Half life in rat plasma at 4 mg/kg, iv administered as single dose by LC-MS/MS analysis; type: ADME, organism-based; set-up: dose 4 mg/kg, route intravenous
Procedure, shortened: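 Rats, n = 3, fasted overnight and given a single 4 mg/kg iv bolus via the tail vein in 2% dimethyl acetamide/98% 5% hydroxypropyl cyclodextrin. Blood collected into K-EDTA from the orbital plexus at 5, 30, 120 and 240 min. Plasma extracted with cold acetonitrile and analyzed by LC-MS/MS in MRM mode against a standard curve.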

[4] = system: Rattus norvegicus; assay: Effect on locomotor activity in Sprague-Dawley rat at 0.3 mg/kg, ip; type: functional; details: route intraperitoneal
Procedure, shortened: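 Rats habituated to the test room at least 30 min, then basal horizontal activity recorded 1 h in photobeam activity chambers. Animals then dosed ip and returned to the chamber for 2 h. Vehicle group run each day. Compared with vehicle by ANOVA with Dunnett's post hoc.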

[5] = system: Mus musculus; assay: Effect on motor coordination in mouse at 0.6 mg/kg, ip administered 20 mins prior to test after 5 days by rotarod test; type: ADME, organism-based; set-up: dose 0.6 mg/kg, route intraperitoneal; details: in vivo
Procedure, shortened: (§1)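 Accelerating rotarod: starts at 5 rpm, then after 10 s ramps 5 to 35 rpm over 5 min; latency to fall recorded automatically. Four trials daily, 25 min apart, for 5 days. On day 5 mice randomised and dosed ip (25% DMSO/75% saline, 5 mL/kg) 20 min before the first trial. Tester blinded; ANOVA with Dunnett's post hoc.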

[6] = system: Mus musculus; assay: Effect on motor coordination in mouse at 0.3 mg/kg, ip administered 20 mins prior to test after 5 days by rotarod test; type: ADME, organism-based; set-up: dose 0.3 mg/kg, route intraperitoneal; details: in vivo; procedure, shortened: as §1
[7] = biological target: Glutamate NMDA receptor; Grin1/Grin2b (Rattus norvegicus) (UniProt P35439+Q00960); assay: Inhibition of rat wild type NR1/NR2B receptor expressed in Xenopus oocytes at 100 nM by two electrode voltage clamp method; type: cell-based; details: Oocyte
[8] = system: Glutamate receptor ionotropic, NMDA 1 (Rattus norvegicus), P35439 [H134A]; assay: Inhibition of rat NR1(H134A)/NR2B mutant receptor expressed in Xenopus oocytes at 100 nM by two electrode voltage clamp method; type: cell-based; details: Oocyte
[9] = system: Glutamate receptor ionotropic, NMDA 2B (Rattus norvegicus), Q00960 [E201R]; assay: Inhibition of rat NR1/NR2B(E201R) mutant receptor expressed in Xenopus oocytes at 100 nM by two electrode voltage clamp method; type: cell-based; details: Oocyte
[10] = system: Rattus norvegicus; assay: Anticonvulsant activity in Sprague-Dawley rat assessed as inhibition of electroshock-induced tonic hind limb extension at 30 mg/kg, ip administered 30 mins before electroshock; type: functional, organism-based; set-up: dose 30 mg/kg; details: Hindlimb
Procedure, shortened: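 Male Sprague–Dawley rats, 100–125 g, with 1% lidocaine dropped into each conjunctiva before maximal electroshock. Compound given ip in DMSO 30 min before the stimulus. Tested on three consecutive days: untreated on days 1 and 3, compound on day 2. Duration of tonic hind limb extension scored visually. Vehicle served as negative control and carbamazepine 60 mg/kg as positive control. ANOVA with Bonferroni post hoc test.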

[11] = biological target: Voltage-gated inwardly rectifying potassium channel KCNH2 (Homo sapiens, UniProt Q12809); assay: Displacement of [3H]astemizole from human ERG expressed in HEK293 cells
Voltage-gated inwardly rectifying potassium channel KCNH2, sequence (Q12809 whole entry): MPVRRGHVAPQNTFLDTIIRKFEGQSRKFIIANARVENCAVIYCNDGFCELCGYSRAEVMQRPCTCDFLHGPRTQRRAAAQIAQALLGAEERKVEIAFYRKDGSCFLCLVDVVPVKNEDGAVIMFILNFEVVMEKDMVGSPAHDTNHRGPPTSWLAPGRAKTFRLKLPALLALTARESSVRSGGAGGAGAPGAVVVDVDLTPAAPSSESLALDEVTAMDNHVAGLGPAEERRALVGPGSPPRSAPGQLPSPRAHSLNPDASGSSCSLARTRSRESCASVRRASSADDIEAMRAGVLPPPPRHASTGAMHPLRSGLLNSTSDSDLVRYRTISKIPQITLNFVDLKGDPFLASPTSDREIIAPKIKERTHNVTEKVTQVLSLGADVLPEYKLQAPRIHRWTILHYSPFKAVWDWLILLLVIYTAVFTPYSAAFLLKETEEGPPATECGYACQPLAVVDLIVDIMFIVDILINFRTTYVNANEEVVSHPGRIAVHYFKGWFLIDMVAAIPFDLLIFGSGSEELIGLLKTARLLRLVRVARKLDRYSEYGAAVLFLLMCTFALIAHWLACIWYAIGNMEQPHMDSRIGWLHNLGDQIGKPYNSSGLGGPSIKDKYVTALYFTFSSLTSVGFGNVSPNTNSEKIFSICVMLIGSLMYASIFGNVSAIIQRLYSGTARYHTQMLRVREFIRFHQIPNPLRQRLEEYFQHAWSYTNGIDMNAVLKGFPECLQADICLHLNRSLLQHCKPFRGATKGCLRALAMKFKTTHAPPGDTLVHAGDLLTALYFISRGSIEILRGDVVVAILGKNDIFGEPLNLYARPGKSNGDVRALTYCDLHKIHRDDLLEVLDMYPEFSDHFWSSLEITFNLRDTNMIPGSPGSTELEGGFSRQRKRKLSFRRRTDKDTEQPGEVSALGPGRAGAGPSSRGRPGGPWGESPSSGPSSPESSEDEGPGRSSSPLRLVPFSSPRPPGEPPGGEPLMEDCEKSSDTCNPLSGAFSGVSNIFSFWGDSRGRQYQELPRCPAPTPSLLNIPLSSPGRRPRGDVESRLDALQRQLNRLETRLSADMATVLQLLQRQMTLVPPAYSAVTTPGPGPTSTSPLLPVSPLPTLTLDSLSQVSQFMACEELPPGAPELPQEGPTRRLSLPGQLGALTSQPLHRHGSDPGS

SMILES | IC50 [1] [µM] | IC50 [2] [nM] | half-life [3] [min] | IC50 [11] [nM] | also measured
CS(=O)(=O)Nc1ccc(OC[C@@H](O)CN(CCc2ccc(Cl)c(Cl)c2)Cc2cccc(O)c2)cc1 | > 10 | 238 | 36 |  | 
C[C@]12N[C@H](Cc3ccccc31)c1ccccc12 [DIZOCILPINE] |  |  |  |  | Activity [4]: 38233; Activity [5]: Toxic; Activity [6]: Toxic
CS(=O)(=O)Nc1ccc(OC[C@@H](O)CN(CCc2ccc(Cl)c(Cl)c2)Cc2ccccn2)cc1 |  | 2760 | 36 |  | 
CN(CCc1ccc(Cl)c(Cl)c1)CC(O)COc1ccc(NS(C)(=O)=O)cc1 (racemic) |  |  |  |  | inhibition [7]: 67.1%; inhibition [8]: 8.9%; inhibition [9]: 4.2%; Activity [10]: Active
CCN(CCc1ccc(Cl)c(Cl)c1)C[C@H](O)COc1ccc(NS(C)(=O)=O)cc1 | 3.5 | 96 | 36 |  | 
Cc1ccc(CCNC[C@H](O)COc2ccc(NS(C)(=O)=O)cc2)cc1C | 2.2 | 207 |  | 2400 | 
CS(=O)(=O)Nc1ccc(OC[C@@H](O)CN(CCO)CCc2ccc(Cl)c(Cl)c2)cc1 |  | 122 | 36 |  | Activity [10]: Active
CS(=O)(=O)Nc1ccc(OC[C@@H](O)CNCCc2ccc(Cl)c(F)c2)cc1 | > 10 | 68 |  | 1910 | 
CS(=O)(=O)Nc1ccc(OC[C@@H](O)CNCCc2ccc(F)c(F)c2)cc1 | > 10 | 357 |  | 1630 | 
CCCCN(CCc1ccc(Cl)c(Cl)c1)C[C@H](O)COc1ccc(NS(C)(=O)=O)cc1 | 4.9 | 421 | 36 |  | 

Reference: ChEMBL document CHEMBL1140127, “Enantiomeric propanolamines as selective N-methyl-D-aspartate 2B receptor antagonists” (J Med Chem, 2008)
